Test results as given in ChEMBL document CHEMBL2034814, “Synthesis and evaluation of γ-lactam analogs of PGE₂ as EP4 and EP2/EP4 agonists” (Bioorg Med Chem, 2012).

Legend:
[1] = target: T1, Prostaglandin E2 receptor EP1 subtype (Mus musculus, UniProt P35375); assay: Displacement of [3H]PGE2 from mouse EP1 receptor expressed in CHO cells after 20 mins by scintillation counting; assay type: cell-based
T1 sequence (P35375 whole entry): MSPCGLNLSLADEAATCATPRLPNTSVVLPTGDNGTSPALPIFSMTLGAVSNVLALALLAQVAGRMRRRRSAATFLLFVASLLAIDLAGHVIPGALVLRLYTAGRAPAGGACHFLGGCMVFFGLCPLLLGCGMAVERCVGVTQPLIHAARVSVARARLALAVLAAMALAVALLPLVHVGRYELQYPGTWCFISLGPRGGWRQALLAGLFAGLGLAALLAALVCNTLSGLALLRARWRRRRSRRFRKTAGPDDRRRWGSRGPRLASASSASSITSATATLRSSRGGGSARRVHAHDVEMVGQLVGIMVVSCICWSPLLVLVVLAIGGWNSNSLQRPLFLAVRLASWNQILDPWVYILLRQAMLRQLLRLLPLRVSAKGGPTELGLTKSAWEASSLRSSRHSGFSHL

[2] = target: Prostaglandin E2 receptor EP4 subtype (Mus musculus, UniProt P32240); assay: Displacement of [3H]PGE2 from mouse EP4 receptor expressed in CHO cells after 60 mins by scintillation counting; assay type: cell-based
Chain of Prostaglandin E2 receptor EP4 subtype (Mus musculus, UniProt P32240) (P32240 whole entry): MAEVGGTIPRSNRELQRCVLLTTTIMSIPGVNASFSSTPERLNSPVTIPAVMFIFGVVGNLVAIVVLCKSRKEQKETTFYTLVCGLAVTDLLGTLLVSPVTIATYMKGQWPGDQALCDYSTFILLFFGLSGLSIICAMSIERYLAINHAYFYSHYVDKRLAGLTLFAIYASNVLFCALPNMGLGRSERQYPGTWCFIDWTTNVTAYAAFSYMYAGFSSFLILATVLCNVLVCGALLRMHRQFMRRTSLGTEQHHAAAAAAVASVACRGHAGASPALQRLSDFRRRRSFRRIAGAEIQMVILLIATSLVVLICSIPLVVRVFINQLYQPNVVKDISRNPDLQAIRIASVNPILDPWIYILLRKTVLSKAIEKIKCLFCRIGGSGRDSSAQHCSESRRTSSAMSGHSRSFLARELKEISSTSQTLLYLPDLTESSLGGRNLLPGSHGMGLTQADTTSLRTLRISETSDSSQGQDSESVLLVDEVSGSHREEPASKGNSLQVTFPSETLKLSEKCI

[3] = target: Prostaglandin E2 receptor EP4 subtype (Rattus norvegicus, UniProt P43114); assay: Agonist activity at rat EP4 receptor expressed in CHO cells assessed as cAMP production after 10 mins by radioimmunoassay; assay type: functional, cell-based
Chain of Prostaglandin E2 receptor EP4 subtype (Rattus norvegicus, UniProt P43114) (P43114 whole entry): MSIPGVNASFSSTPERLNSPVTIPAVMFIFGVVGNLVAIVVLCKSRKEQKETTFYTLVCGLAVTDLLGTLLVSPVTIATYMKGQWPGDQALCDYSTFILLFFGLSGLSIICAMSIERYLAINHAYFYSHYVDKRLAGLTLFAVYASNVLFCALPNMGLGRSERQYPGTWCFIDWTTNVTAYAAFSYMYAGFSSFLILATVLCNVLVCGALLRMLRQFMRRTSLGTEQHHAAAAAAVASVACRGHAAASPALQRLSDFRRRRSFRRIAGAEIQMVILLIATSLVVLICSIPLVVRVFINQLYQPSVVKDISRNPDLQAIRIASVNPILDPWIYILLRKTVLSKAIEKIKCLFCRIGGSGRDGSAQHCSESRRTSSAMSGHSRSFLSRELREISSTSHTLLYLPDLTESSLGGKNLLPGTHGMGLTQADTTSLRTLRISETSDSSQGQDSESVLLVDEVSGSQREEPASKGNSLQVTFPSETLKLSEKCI

[4] = target: Prostaglandin E2 receptor EP2 subtype (Mus musculus, UniProt Q62053); assay: Displacement of [3H]PGE2 from mouse EP2 receptor expressed in CHO cells after 60 mins by scintillation counting; assay type: cell-based
Chain of Prostaglandin E2 receptor EP2 subtype (Mus musculus, UniProt Q62053) (Q62053 whole entry): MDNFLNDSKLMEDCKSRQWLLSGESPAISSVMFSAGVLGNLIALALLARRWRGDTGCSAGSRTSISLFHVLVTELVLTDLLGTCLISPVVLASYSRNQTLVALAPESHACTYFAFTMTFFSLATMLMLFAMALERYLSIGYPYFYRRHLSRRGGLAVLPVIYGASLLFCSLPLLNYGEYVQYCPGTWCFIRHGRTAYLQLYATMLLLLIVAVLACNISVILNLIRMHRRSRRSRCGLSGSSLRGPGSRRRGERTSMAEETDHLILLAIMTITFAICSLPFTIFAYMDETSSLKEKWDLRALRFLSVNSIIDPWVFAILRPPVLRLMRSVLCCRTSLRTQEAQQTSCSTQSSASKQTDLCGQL

[5] = target: T2, Prostaglandin E2 receptor EP3 subtype (Mus musculus, UniProt P30557); assay: Displacement of [3H]PGE2 from mouse EP3 receptor expressed in CHO cells after 60 mins by scintillation counting; assay type: cell-based
T2 sequence (P30557 whole entry): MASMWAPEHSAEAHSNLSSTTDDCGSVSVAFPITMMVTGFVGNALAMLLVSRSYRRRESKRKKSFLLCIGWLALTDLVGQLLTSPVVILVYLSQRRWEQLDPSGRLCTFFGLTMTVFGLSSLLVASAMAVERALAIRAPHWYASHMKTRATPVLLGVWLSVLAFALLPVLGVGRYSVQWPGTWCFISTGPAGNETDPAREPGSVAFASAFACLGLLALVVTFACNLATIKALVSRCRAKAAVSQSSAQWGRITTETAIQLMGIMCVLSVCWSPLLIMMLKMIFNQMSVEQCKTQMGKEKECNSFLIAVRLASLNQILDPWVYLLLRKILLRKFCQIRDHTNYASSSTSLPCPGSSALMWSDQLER

[6] = target: Prostaglandin E2 receptor EP2 subtype (Rattus norvegicus, UniProt Q62928); assay: Agonist activity at rat EP2 receptor expressed in CHO cells assessed as cAMP production after 10 mins by radioimmunoassay; assay type: functional, cell-based
Chain of Prostaglandin E2 receptor EP2 subtype (Rattus norvegicus, UniProt Q62928) (Q62928 whole entry): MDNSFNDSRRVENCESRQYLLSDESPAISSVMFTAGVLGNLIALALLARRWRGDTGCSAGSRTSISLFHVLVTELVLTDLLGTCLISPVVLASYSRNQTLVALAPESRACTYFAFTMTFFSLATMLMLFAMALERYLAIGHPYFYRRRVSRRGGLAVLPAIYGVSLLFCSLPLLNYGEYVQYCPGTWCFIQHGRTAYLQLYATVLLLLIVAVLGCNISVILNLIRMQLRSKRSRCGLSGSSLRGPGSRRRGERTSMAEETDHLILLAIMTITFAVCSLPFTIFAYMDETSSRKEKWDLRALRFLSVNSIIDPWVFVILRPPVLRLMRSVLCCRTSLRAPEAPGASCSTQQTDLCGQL
How it was run: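 CHO cells expressing rat EP2 receptor, seeded 1 × 10^5 cells/well and grown 2 days; washed, incubated 10 min at 37 °C in MEM with 2 µM diclofenac, then preincubated 10 min in assay medium with 1% BSA. Compound added, 10 min at 37 °C, stopped with ice-cold 10% trichloroacetic acid; cAMP measured by radioimmunoassay.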

SMILES | Ki [1] | Ki [2] | EC50 [3] | Ki [4] | Ki [5] | EC50 [6]
O=C(O)CCCSCCN1C(=O)CC[C@@H]1/C=C/[C@@H](O)Cc1cccc(OCc2ccccn2)c1 | > 10 µM | 0.00089 µM | 0.00061 µM | > 10 µM | > 10 µM | –
O=C(O)CCCSCCN1C(=O)CC[C@@H]1/C=C/[C@@H](O)Cc1cccc(-c2nc3ccccc3s2)c1 | > 10 µM | 0.00036 µM | 0.0032 µM | 0.72 µM | > 10 µM | –
O=C(O)CCCSCCN1C(=O)CC[C@@H]1/C=C/[C@@H](O)Cc1cccc(OCc2cccnc2)c1 | > 10 µM | 0.0047 µM | 0.019 µM | > 10 µM | > 10 µM | –
O=C(O)CCCSCCN1C(=O)CC[C@@H]1/C=C/[C@@H](O)Cc1cccc(-c2ccccc2)c1 | > 10 µM | 0.0011 µM | 0.052 µM | > 10 µM | > 10 µM | –
COc1ccc(-c2cccc(C[C@H](O)/C=C/[C@H]3CCC(=O)N3CCSc3nc(C(=O)O)cs3)c2)cc1 | 5.4 µM | 0.0017 µM | 0.015 µM | 0.0092 µM | > 10 µM | 4.6 µM
Cc1cccc2oc(-c3cccc(C[C@H](O)/C=C/[C@H]4CCC(=O)N4CCSc4nc(C(=O)O)cs4)c3)nc12 | 7.7 µM | 0.00021 µM | 0.028 µM | 0.022 µM | > 10 µM | 8.5 µM
O=C(O)c1csc(SCCN2C(=O)CC[C@@H]2/C=C/[C@@H](O)Cc2cccc(-c3nc4cc(Cl)ccc4s3)c2)n1 | 0.68 µM | 0.00025 µM | 0.0097 µM | 0.022 µM | > 10 µM | > 10 µM
O=C(O)c1csc(SCCN2C(=O)CC[C@@H]2/C=C/[C@@H](O)Cc2cccc(-c3nc4ccccc4s3)c2)n1 | 8 µM | 0.00019 µM | 0.013 µM | 0.015 µM | > 10 µM | 2.7 µM
O=C(O)CCCSCCN1C(=O)CC[C@@H]1/C=C/[C@@H](O)Cc1cccc(N2Cc3ccccc3C2)c1 | 7.1 µM | 0.0044 µM | 0.028 µM | > 10 µM | > 10 µM | –
O=C(O)CCCSCCN1C(=O)CC[C@@H]1/C=C/[C@@H](O)Cc1cccc(-c2ccccn2)c1 | > 10 µM | 0.0048 µM | 0.086 µM | 6.1 µM | > 10 µM | –

More lines, in order of falling EC50 [3], values ahead:

Ki [1] | Ki [2] | EC50 [3] | Ki [4] | Ki [5] | EC50 [6] | SMILES
2.4 µM | 0.0035 µM | 0.16 µM | 0.023 µM | > 10 µM | > 10 µM | Cc1ccc(-c2cccc(C[C@H](O)/C=C/[C@H]3CCC(=O)N3CCSc3nc(C(=O)O)cs3)c2)c(C)c1
> 10 µM | 0.0006 µM | 0.096 µM | 2.1 µM | > 10 µM | – | O=C(O)CCCSCCN1C(=O)CC[C@@H]1/C=C/[C@@H](O)Cc1cccc(-c2ccc3ccccc3c2)c1
> 10 µM | 0.00028 µM | 0.085 µM | 3.5 µM | > 10 µM | – | O=C(O)CCCSCCN1C(=O)CC[C@@H]1/C=C/[C@@H](O)Cc1cccc(-c2ccc3[nH]ccc3c2)c1
> 10 µM | 0.028 µM | 0.046 µM | > 10 µM | > 10 µM | – | O=C(O)CCCSCCN1C(=O)CC[C@@H]1/C=C/[C@@H](O)Cc1cccc(OCc2ccncc2)c1
2.5 µM | 0.00035 µM | 0.021 µM | 0.0015 µM | > 10 µM | 1.4 µM | Cc1ccc(-c2cccc(C[C@H](O)/C=C/[C@H]3CCC(=O)N3CCSc3nc(C(=O)O)cs3)c2)cc1C
5 µM | 0.0002 µM | 0.013 µM | 1.7 µM | > 10 µM | – | O=C(O)CCCSCCN1C(=O)CC[C@@H]1/C=C/[C@@H](O)Cc1cccc(-c2nc3ccccc3o2)c1
– | – | 0.0057 µM | – | – | – | Cc1cccc(C[C@H](O)/C=C/[C@H]2CCC(=O)N2CCSCCCC(=O)O)c1
> 10 µM | 0.00012 µM | 0.0022 µM | 0.028 µM | > 10 µM | 1.6 µM | O=C(O)c1csc(SCCN2C(=O)CC[C@@H]2/C=C/[C@@H](O)Cc2cccc(-c3nc4ccccc4o3)c2)n1
